Reference: the RNAGym collection of RNA variant scans (doi:10.1126/science.aae0568)
Fewer inactive variants are shown than the library holds.

B1: tRNA (parent)
chain: GUUCCGUUGGCGUAAUGGUAACGCGUCUCCCUCCUAAGGAGAAGACUGCGGGUUCGAGUCCCGUACGGAACG

Variants of: B1
Assay: yeast fitness relative to wild type (ratio to wild type); higher = fitter; tRNA-Arg(CCU), competitive growth, 37 C, YPD
How it was run: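 Variants of the tRNA-Arg(CCU) gene were chemically synthesised with a 3% per-site mutation rate across 69 sites and placed at the native genomic locus in Saccharomyces cerevisiae. Six parallel replicates of the pooled strains were competed in YPD at 37°C for 24 hours, and gene amplicons from the start and end populations were read by 100-nucleotide paired-end sequencing. Darwinian fitness relative to wild type was derived from changes in genotype frequencies. Genotypes required ≥ 100 starting reads, and estimates < 0.5 were set to 0.5.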

Row | Variant | yeast fitness
1 | GUUGCGUUGGCGUAAUGGUAACGCGUCUCCCUCCUAAGGAGACGGCUGCGGGUUCGAGUCCCGUACGGAACG | 0.629
2 | GUUGUGUUGGCGUAAUGGUAAGGCGUCUCCCUCCUAAGGAGAAGACUGCGGGUUCGAGUCCCGUACGGAACG | ≤ 0.5
3 | GUUGCGUUGGCGUAAUGGUAACGCGUCUCCCUCCUAAGGUGAAGUCCGCGGGUUCGAGUCCCGUACGGAACG | ≤ 0.5
4 | GUUGUGUUGGCGUAAUGGUAACGCGUCUCCCUCCUAAGGAGAACACUGCGGGUUCGAGUCCCGUACUGAACG | ≤ 0.5
5 | GUUGUGUUGGCGUAAUGGUAACGCGUCUCCCUCCUAAGGAGAAGACUGCGGGUUCGAGUCCCGUACGAAACG | 0.602
6 | GUUGUGUUGGCGUAAUGGUAACGCGUCUCCCUCCUAGGGAGAAGACUGCGGGUUCGAGUCCUGUACGGAACG | ≤ 0.5
7 | GUUGCGUUGGCGUAAUGGUAACGCGUCUCCCUCCUAAGGAGGAGUCUGCGGGUUCGAGUCCCGUACGGAACG | 0.67
8 | GUUGCGUUGGCGUAAUGGUAACGCGUCUCCCUCCUAAGGAGAAGCCUGCGGGUUCGAGUCCCGUACGGAACG | 0.767
9 | GUUGGGUUAGCGUAAUGGUAACGCGUCUCCCUCCUAAGGAGAAGACUGAGGGUUCGAGUCCCGUACGGAACG | 0.739
10 | GUUGUGUUGGCGUAAUGGUAACGCGUCUCCCUCCUAAGGAGGAGUCUGCGGGUUCGAGUCCCGUAUGGAACG | ≤ 0.5
11 | GUUGUGUUGGCGUAAUGGUAACGCGUCUCCCUCCUGAGGAGAAGACUGCGGGUCCGAGUCCCGUACGGCACG | ≤ 0.5
12 | GUUGAGUUGGUGUAAUGGUAACGCGUGUCCCUCCUAAGGAGAAGACUGCGGGUUCGAGUCCCGUUCGUAACG | ≤ 0.5
13 | GUUGCGUUGGCGUAAUGGUAACGCGUCUCCCUCCUAAGGAGAGGACUGCGCGUUCGAGUCCCGUACGGAACG | ≤ 0.5
14 | GUUGCGUUGGCGUAAUGGUAACGCGUCUCCCUCCUAAGGAGAAGACUGCGGGUUCGGGUCCCGUACGGAACG | 0.728
15 | GUUGCGUUGGCGUAAUGGUAACGCGUCUCCCUCCUAAGGAGAAGACUGCGGGUUCGUGUCCCGUACGGAACG | 0.757
16 | GUUGCGUUGGCGUAAUGGUAACGCGUCUCCCUCCUAAGGUGAAGUCUGCGGGUUCGAGUCCCGUACAGAACG | ≤ 0.5
17 | GUUGUGUUGGCGUAAUGGUAACGCGUCUCCCUCCUAAGGAGAAGACUGAGGGUUCGAGUCCCGUACGGACCG | 0.529
18 | GUUGGGUUGGAGUAAUGGUAACGCGUCUCCCUCCUAAAGAGAAGACUGUGGGUUCGAGUCCCGUACGGAACG | ≤ 0.5
19 | GUUGUGUUGGCGUAAUGGUAACGCCUCUCCCUCCUAAGGAGAAGACUGCGGGUUCGAGUCCCGUACGAAACG | ≤ 0.5

Row | Variant | yeast fitness
20 | GUUGGGUUGGCGUAAUGGUAACGCGUCUCCCUCGUAAGGAGAAGACUGCGGGUUCGAGUCCCGUACGGAACG | ≤ 0.5
21 | GUUGCGUUGGCGUAAUGGUAACGCGUCUCCCUCCUAAGGUGAAGACUGCGGGUUCGAGUCCAGUACGGAACG | 0.638
22 | GUUGCGUUGGCGUAAUGGUAACGCGUCUCCCUCCUAAGGAGACGACUGCGGGUUCGAGUCACGUACGGAACG | 0.551
23 | GUUGCGUUGGCGUAAUGGUAACGCGUCUCCCUCCUAAGGAGCAGACUGCGGGUUCGAGUCCCGUACGGAACG | 0.78
24 | GUUGCGUUGGCGUAAUGGUAACGCGUCUCCCUCCUAAGGAGGAGACUGCGGGUUCGAGUCCCGUACGGAACG | 0.897
25 | GUUGCGUUGGCGUAAUGGUAACGCGUCUCCCUCCUAAGGAGAAGACUGCGGGUUCGAGUCCCGUACGGAGCG | 0.909
26 | GUUGCGUUGGCGUAAUGGUAACGCGUCUCCCUCCUAAGGAGAAGACUGCGGGUUCGAGUCCCGUACGGACCG | 1.08
27 | GUUGCGUUGGCGUAAUGGUAACGCGUCUCCCUCCUAAGGAGAAGACUGCGGGUUCGAGUCCCGUACGGAUCG | 0.806
28 | GUUGUGUUGGCGUAAUGGUAACACGUCUCCCUCCUAAGGAGAAGACUGCGGGUUAGAGUCACGUACGGAACG | ≤ 0.5
29 | GUUGCGUUGGCGUAAUGGUAACGCGUCUCCCUCCUAAGGUGAAGAUUGCGGGUUCGAGUCCCGUACUGAACG | 0.602
30 | GUUGCGUUGGCGUAAUGGUAACGCGUCUCCCUCCUAAGGAGAAGGCUGCGGGUUCGAGUCCAGUACGGAACG | 0.554
31 | GUUGGGUUGGCGUAAUGGUAACGCGCCUCCCUCCUAAGGAGAGGACUGCGGGUUCGAGUCCCGUACGGAACG | ≤ 0.5
32 | GUUGCGUUGGCGUAAUGGUAACGCGUCUCCCUCCUAAGGAGAAGACUGCGGGUUCGAGUCCCGUCCGGAACG | 0.733
33 | GUUGGGUUGACGUAAUGAUAACGCGUCUCCCUCCUAAGGAGCAGACUGCGGGUUCGAGUCCCGUACGGAACG | ≤ 0.5
34 | GUUGGGUUGGCGUAAUGGUAACGCGUCUCCCUCCUAAGGAGAAGACUGCGGGUUCGAGUCCCGUACGGAACG | 0.697
35 | GUUGAGUUGGCGUAAUGGUAACGCGUAUCCCUCCUAAGGAGAAGACUGCGGGUUCGAGUCCCGUACGGAACG | 0.641
36 | GUUGCGUUGGCGUAAUGGUAACGCGUCUCCCUCCUAAGGAGAUGACUGCGGGUUCGAGUCCCGUACGGAACG | 0.856
37 | GUUGCGUUGGCGUAAUGGUAACGCGUCUCCCUCCUAAGGAGAGGACUGCGGGUUCGAGUCCCGUACGGAACG | 0.729
38 | GUUGGGUUGGUGUAAUGGUAACGCGUCUCCCUCCUAAGGAGAAGACUGCGGGUUCAAGUCACGUACGGAACG | ≤ 0.5
